Assay results reported in ChEMBL document CHEMBL1128220, “Syntheses and antimalarial activities of N-substituted 11-azaartemisinins” (J Med Chem, 1995).

Assays:
Plasmodium falciparum = assay: In vitro antimalarial activity for chloroquine-resistant Plasmodium falciparum FCR3 relative to artemisinin; type: functional
Mus musculus [1] = assay: Number of mice alive 60 days after infection at the dose of 128 mg/kg/day among the 7 mice tested; type: functional
Summary of the method: (§1)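 Mice infected with Plasmodium berghei were dosed in mg/kg/day, from 0 for untreated controls up to 256. Deaths were logged by the day postinfection on which they occurred. Surviving mice were counted 60 days after infection. Treated groups held 5 or 7 mice.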

Mus musculus [2] = assay: Number of mice alive 60 days after infection at the dose of 8 mg/kg/day among the 7 mice tested; type: functional; summary of the method: as §1
Mus musculus [3] = assay: In vivo study of control in mice was determined by no. of dead mice after 8 days post infection at the dose of 0 mg/kg/day; type: ADME, organism-based; conditions: 192 h; summary of the method: as §1
Mus musculus [4] = assay: In vivo study of control in mice was determined by no. of dead mice after 7 days post infection at the dose of 0 mg/kg/day; type: ADME, organism-based; conditions: 168 h; summary of the method: as §1
Mus musculus [5] = assay: In vivo study of Plasmodium berghei in mice (Mus musculus) was determined by number of dead mice (Mus musculus) after 19 days post infection at the dose of 32 mg/kg/day; type: ADME, organism-based; conditions: 456 h; summary of the method: as §1
Mus musculus [6] = assay: In vivo study of Plasmodium berghei in mice (Mus musculus) was determined by number of dead mice (Mus musculus) after 12 days post infection at the dose of 32 mg/kg/day; type: ADME, organism-based; conditions: 288 h; summary of the method: as §1
Mus musculus [7] = assay: Number of mice alive 60 days after infection at the dose of 0 mg/kg/day among the 7 mice tested; type: functional; summary of the method: as §1
Mus musculus [8] = assay: In vivo study of Plasmodium berghei in mice (Mus musculus) was determined by number of dead mice (Mus musculus) after 20 days post infection at the dose of 32 mg/kg/day; type: ADME, organism-based; conditions: 480 h; summary of the method: as §1
Mus musculus [9] = assay: In vivo study of Plasmodium berghei in mice (Mus musculus) was determined by number of dead mice (Mus musculus) after 18 days post infection at the dose of 32 mg/kg/day; type: ADME, organism-based; conditions: 432 h; summary of the method: as §1
Mus musculus [10] = assay: In vivo study of Plasmodium berghei in mice (Mus musculus) was determined by number of dead mice (Mus musculus) after 17 days post infection at the dose of 128 mg/kg/day; type: ADME, organism-based; conditions: 408 h; summary of the method: as §1
Mus musculus [11] = assay: In vivo study of Plasmodium berghei in mice (Mus musculus) was determined by number of dead mice (Mus musculus) after 27 days post infection at the dose of 32 mg/kg/day; type: ADME, organism-based; conditions: 648 h; summary of the method: as §1
Mus musculus [12] = assay: In vivo study of Plasmodium berghei in mice (Mus musculus) was determined by number of dead mice (Mus musculus) after 16 days post infection at the dose of 8 mg/kg/day; type: ADME, organism-based; conditions: 384 h; summary of the method: as §1
Mus musculus [13] = assay: In vivo study of control in mice was determined by no. of dead mice after 10 days post infection at the dose of 0 mg/kg/day; type: ADME, organism-based; conditions: 240 h; summary of the method: as §1
Mus musculus [14] = assay: In vivo study of Plasmodium berghei in mice (Mus musculus) was determined by number of dead mice (Mus musculus) after 13 days post infection at the dose of 8 mg/kg/day; type: ADME, organism-based; conditions: 312 h; summary of the method: as §1
Mus musculus [15] = assay: Number of mice alive 60 days after infection at the dose of 32 mg/kg/day among the 7 mice tested; type: functional; summary of the method: as §1
Mus musculus [16] = assay: In vivo study of Plasmodium berghei in mice (Mus musculus) was determined by number of dead mice (Mus musculus) after 14 days post infection at the dose of 8 mg/kg/day; type: ADME, organism-based; conditions: 336 h; summary of the method: as §1
Mus musculus [17] = assay: In vivo study of control in mice was determined by no. of dead mice after 9 days post infection at the dose of 0 mg/kg/day; type: ADME, organism-based; conditions: 216 h; summary of the method: as §1
Mus musculus [18] = assay: Number of mice alive 60 days after infection at the dose of 64 mg/kg/day among the 7 mice tested; type: functional; summary of the method: as §1
Mus musculus [19] = assay: Number of mice alive 60 days after infection at the dose of 16 mg/kg/day among the 7 mice tested; type: functional; summary of the method: as §1
Mus musculus [20] = assay: In vivo study of compound in mice was determined by no. of dead mice after 12 days post infection at the dose of 4 mg/kg/day; type: ADME, organism-based; conditions: 288 h; summary of the method: as §1
Mus musculus [21] = assay: In vivo study of compound in mice was determined by no. of dead mice after 18 days post infection at the dose of 4 mg/kg/day; type: ADME, organism-based; conditions: 432 h; summary of the method: as §1
Mus musculus [22] = assay: In vivo study of compound in mice was determined by no. of dead mice after 9 days post infection at the dose of 4 mg/kg/day; type: ADME, organism-based; conditions: 216 h; summary of the method: as §1
Mus musculus [23] = assay: Number of mice alive 60 days after infection at the dose of 4 mg/kg/day among the 7 mice tested; type: functional; summary of the method: as §1
Mus musculus [24] = assay: In vivo study of compound in mice was determined by no. of dead mice after 8 days post infection at the dose of 4 mg/kg/day; type: ADME, organism-based; conditions: 192 h; summary of the method: as §1
Mus musculus [25] = assay: In vivo study of compound in mice was determined by no. of dead mice after 18 days post infection at the dose of 16 mg/kg/day; type: ADME, organism-based; conditions: 432 h; summary of the method: as §1
Mus musculus [26] = assay: In vivo study of compound in mice was determined by no. of dead mice after 16 days post infection at the dose of 4 mg/kg/day; type: ADME, organism-based; conditions: 384 h; summary of the method: as §1
Mus musculus [27] = assay: Number of mice alive 60 days after infection at the dose of 256 mg/kg/day among the 7 mice tested; type: functional; summary of the method: as §1
Mus musculus [28] = assay: In vivo study of compound in mice was determined by no. of dead mice after 11 days post infection at the dose of 4 mg/kg/day; type: ADME, organism-based; conditions: 264 h; summary of the method: as §1
Mus musculus [29] = assay: In vivo study of compound in mice was determined by no. of dead mice after 15 days post infection at the dose of 8 mg/kg/day; type: ADME, organism-based; conditions: 360 h; summary of the method: as §1
Mus musculus [30] = assay: In vivo study of Plasmodium berghei in mice (Mus musculus) was determined by number of dead mice (Mus musculus) after 20 days post infection at the dose of 8 mg/kg/day; type: ADME, organism-based; conditions: 480 h; summary of the method: as §1
Mus musculus [31] = assay: Number of mice alive 60 days after infection at the dose of 128 mg/kg/day among the 5 mice tested; type: functional; summary of the method: as §1
Mus musculus [32] = assay: In vivo study of compound in mice was determined by no. of dead mice after 16 days post infection at the dose of 8 mg/kg/day; type: ADME, organism-based; conditions: 384 h; summary of the method: as §1
Mus musculus [33] = assay: In vivo study of compound in mice was determined by no. of dead mice after 19 days post infection at the dose of 8 mg/kg/day; type: ADME, organism-based; conditions: 456 h; summary of the method: as §1
Mus musculus [34] = assay: Number of mice alive 60 days after infection at the dose of 8 mg/kg/day among the 5 mice tested; type: functional; summary of the method: as §1
Mus musculus [35] = assay: In vivo study of compound in mice was determined by no. of dead mice after 26 days post infection at the dose of 8 mg/kg/day; type: ADME, organism-based; conditions: 624 h; summary of the method: as §1
Mus musculus [36] = assay: Number of mice alive 60 days after infection at the dose of 32 mg/kg/day among the 5 mice tested; type: functional; summary of the method: as §1

C[C@@H]1CCC2[C@@H](C)C(=O)N(Cc3cccs3)[C@@H]3O[C@@]4(C)CC[C@@H]1[C@@]23OO4 (some centres not stated)
Relative activity (Plasmodium falciparum): 1.1

C[C@@H]1CCC2[C@@H](C)C(=O)N[C@@H]3O[C@@]4(C)CC[C@@H]1[C@@]23OO4 (some centres not stated)
Relative activity (Plasmodium falciparum): 1

C[C@@H]1CCC2[C@@H](C)C(=O)N(Cc3ccccn3)[C@@H]3O[C@@]4(C)CC[C@@H]1[C@@]23OO4 (some centres not stated)
Relative activity (Plasmodium falciparum): 22

CO[C@@]1(C)CC[C@@H]2C3C(CC[C@H]2C)[C@@H](C)C(=O)N(Cc2ccccn2)[C@@H]3O1 (some centres not stated)
Relative activity (Plasmodium falciparum): 0.008

C[C@@H]1CCC2[C@@H](C)C(=O)N(Cc3ccco3)[C@@H]3O[C@@]4(C)CC[C@@H]1[C@@]23OO4 (some centres not stated)
Relative activity (Plasmodium falciparum): 1

CO[C@@]1(C)CC[C@@H]2C3C(CC[C@H]2C)[C@@H](C)C(=O)N[C@@H]3O1 (some centres not stated)
Relative activity (Plasmodium falciparum): 0.01

C[C@@H]1CC[C@H]2[C@@H](C)C(=O)O[C@@H]3O[C@@]4(C)CC[C@@H]1[C@]32OO4 [ARTEMISININ]
No. of mice alive (Mus musculus [1]): 6
No. of mice alive (Mus musculus [2]): 0
No. of dead mice (Mus musculus [3]): 2
No. of dead mice (Mus musculus [4]): 3
No. of dead mice (Mus musculus [5]): 1
No. of dead mice (Mus musculus [6]): 1
No. of mice alive (Mus musculus [7]): 0
No. of dead mice (Mus musculus [8]): 1
No. of dead mice (Mus musculus [9]): 1
No. of dead mice (Mus musculus [10]): 1
No. of dead mice (Mus musculus [11]): 1
No. of dead mice (Mus musculus [12]): 2
No. of dead mice (Mus musculus [13]): 1
No. of dead mice (Mus musculus [14]): 1
No. of mice alive (Mus musculus [15]): 2
No. of dead mice (Mus musculus [16]): 2
No. of dead mice (Mus musculus [17]): 1

C[C@@H]1CCC2[C@@H](C)C(=O)N(CC(C)(C)C)[C@@H]3O[C@@]4(C)CC[C@@H]1[C@@]23OO4 (some centres not stated)
Relative activity (Plasmodium falciparum): 9

CCOC1O[C@@H]2O[C@@]3(C)CC[C@H]4[C@H](C)CCC([C@H]1C)[C@@]24OO3 (some centres not stated)
No. of mice alive (Mus musculus [18]): 7
No. of mice alive (Mus musculus [19]): 6
No. of dead mice (Mus musculus [20]): 1
No. of dead mice (Mus musculus [21]): 2
No. of dead mice (Mus musculus [22]): 1
No. of mice alive (Mus musculus [23]): 0
No. of dead mice (Mus musculus [24]): 1
No. of dead mice (Mus musculus [25]): 1
No. of dead mice (Mus musculus [26]): 1
No. of mice alive (Mus musculus [27]): 7
No. of dead mice (Mus musculus [28]): 1

C[C@@H]1CCC2[C@@H](C)C(=O)N(CC=O)[C@@H]3O[C@@]4(C)CC[C@@H]1[C@@]23OO4 (some centres not stated)
No. of dead mice (Mus musculus [29]): 1
No. of dead mice (Mus musculus [30]): 1
No. of mice alive (Mus musculus [31]): 5
No. of dead mice (Mus musculus [32]): 1
Relative activity (Plasmodium falciparum): 26
No. of dead mice (Mus musculus [33]): 1
No. of mice alive (Mus musculus [34]): 0
No. of dead mice (Mus musculus [35]): 1
No. of mice alive (Mus musculus [36]): 5

C[C@@H]1CCC2[C@@H](C)C(=O)N(C)[C@@H]3O[C@@]4(C)CC[C@@H]1[C@@]23OO4 (some centres not stated)
Relative activity (Plasmodium falciparum): 2.6

CO[C@@]1(C)CC[C@@H]2C3C(CC[C@H]2C)[C@@H](C)C(=O)N(CC(C)(C)C)[C@@H]3O1 (some centres not stated)
Relative activity (Plasmodium falciparum): 0.001

C=CCN1C(=O)[C@H](C)C2CC[C@@H](C)[C@@H]3CC[C@@]4(C)OO[C@@]23[C@H]1O4 (some centres not stated)
Relative activity (Plasmodium falciparum): 0.8
